# Hits are enriched below; roughly 2.7% of the tested compounds scored in any of these assays.
# Tb hexokinase: T. brucei hexokinase 1 inhibition; recombinant TbHK1, G6PDH-coupled NADH A340; inhibition, % at 10 µM; hit rate 0.11% among 220,000; AID 1430;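 active = inhibition of 50% or more in the single-dose primary screen; inactive = inhibition below 50%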
# Wee1 stabilizer: human Wee1 degradation inhibition, primary screen | P30291 | HeLa Luc-Wee1K328M stability, luciferase luminescence; 100% = proteasome inhibitor MG132 effect | reporter increase, % at 5 µM | hit rate 1.2% among 220,000 | AID 1321;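 active = activation above the mean of all tested compounds plus 3 SD, set per screening run, cut at about 8.8% in these data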;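 also: cells exposed to compound for 20 h before luminescence read; 0% = DMSO alone and 100% = MG132 at 30 µM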
# Target sequence (P30291 whole entry K328M): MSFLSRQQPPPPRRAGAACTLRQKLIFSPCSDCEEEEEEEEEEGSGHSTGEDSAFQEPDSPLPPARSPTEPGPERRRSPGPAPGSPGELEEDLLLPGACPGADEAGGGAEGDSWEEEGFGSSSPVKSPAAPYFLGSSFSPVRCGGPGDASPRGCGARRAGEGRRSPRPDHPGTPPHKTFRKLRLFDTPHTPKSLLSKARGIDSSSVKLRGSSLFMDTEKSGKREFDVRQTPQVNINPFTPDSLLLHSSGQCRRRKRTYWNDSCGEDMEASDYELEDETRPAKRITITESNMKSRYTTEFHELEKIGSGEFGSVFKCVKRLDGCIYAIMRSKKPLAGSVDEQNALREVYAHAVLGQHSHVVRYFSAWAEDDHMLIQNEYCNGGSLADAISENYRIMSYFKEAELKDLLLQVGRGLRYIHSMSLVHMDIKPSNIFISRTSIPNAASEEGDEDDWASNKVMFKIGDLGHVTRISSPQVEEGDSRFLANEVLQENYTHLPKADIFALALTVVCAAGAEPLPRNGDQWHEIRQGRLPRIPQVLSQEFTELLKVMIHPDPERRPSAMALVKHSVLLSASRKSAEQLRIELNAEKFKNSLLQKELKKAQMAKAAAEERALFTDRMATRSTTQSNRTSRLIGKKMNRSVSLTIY
# Hck-Nef inh: inhibitors of human Hck kinase activated by Nef. P08631. Recombinant Hck-YEEI plus Nef, Z-Lyte FRET kinase assay. inhibition, % at 20 µM. hit rate 0.68% among 220,000. AID 463187;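 active = Hck-Nef kinase inhibition above about 50%, limit read from the data; inactive = inhibition below that limit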;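 also: 0% = DMSO with Hck plus Nef and 100% = Hck alone without Nef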
# MDM2 E3 inh: blocks human Mdm2 ubiquitin ligase activity. Q00987. cell-based MDM2 ubiquitination luciferase reporter, 2 h; 0 = plate control, 100 = twice control, blank-subtracted. signal enhancement, % at 5 µM. hit rate 0.11% among 210,000. AID 1230;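 active = signal enhancement of 30% or more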;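 also: luminescence tracks abundance of the self-degrading MDM2-luciferase fusion protein; higher signal means inhibition of MDM2 E3 ligase activity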
#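 Timing – 2 h compound exposure at 37 °C · Assay system – mammalian cells stably expressing self-ubiquitinating, self-degrading MDM2 E3–luciferase fusion · Amount – 2000 cells seeded into each well · Measure – % luminescence enhancement versus blank-corrected plate control mean · Measured by – SteadyLite luminescence, 15 min reagent step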
# 14-3-3 Bad PPI: disrupts binding of bovine 14-3-3 zeta to phospho-Bad peptide; TR-FRET 14-3-3zeta/Dy647-pBad peptide displacement, 1 h; AID 781; inhibition, % at 21.7 µM; hit rate 0.71% among 220,000; P63103;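 active = inhibition above about 70%, limit read from the data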;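 also: 0% = full 14-3-3 plus peptide FRET controls and 100% = background without 14-3-3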
# Hck-Nef confirm: confirmation of Hck-Nef kinase inhibitors. shares compounds with Hck-Nef inh. Recombinant Hck-YEEI:Nef, Z-Lyte FRET kinase assay. calls only at 10 µM. hit rate 28% among 1,300;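 active = average inhibition of at least 50%, with Z-scores no higher than 3 in both the phospho-tyrosine peptide and fluorescence counterscreens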
# * = called active by the depositor; i = inactive; . = no result given; + = active, no number; [ ] = remark or other dose.
SMILES,Tb hexokinase,Wee1 stabilizer,Hck-Nef inh,MDM2 E3 inh,14-3-3 Bad PPI,Hck-Nef confirm
Cc1ccc(-c2csc3ncnc(Nc4ccc(C(=O)O)cc4)c23)cc1,-28,0,55*,0,3,i
COc1cc(C)ccc1OCCOCCOc1cccc2ccc(C)nc12,0,1,-5,-9,31,.
O=C(OC(C(=O)NCc1ccc2c(c1)OCO2)c1ccc(Cl)cc1)c1ccco1 (stereo not given),0,-1,1,-20,-12,.
Cc1sc2ncnc(SCC(=O)Nc3nc(-c4ccc(F)c(F)c4)cs3)c2c1C,1,1,117*,.,48,i
Cc1nnc(SCC(=O)NCc2ccc(Cl)cc2)[nH]c1=O,0,-4,6,8,-2,.
Cc1c2cnn(CC(=O)Nc3c(F)c(F)cc(F)c3F)c(=O)c2c(C)n1Cc1ccccc1F,19,2,52*,-16,17,.
Cc1nn(-c2ccccc2)c(C)c1-c1cc(C(=O)N/N=C/c2ccc(O)cc2)[nH]n1,-65,1,66*,-13,-3,+
O=C(Nc1ccc(C2=NCCN2)cc1)c1ccc(C(=O)Nc2ccc(C3=NCCN3)cc2)c([N+](=O)[O-])c1,40,-4,-49,-9,79*,.
O=C(Nc1ccc(O)c(-c2nc3ccccc3s2)c1)c1cc(=O)c2ccccc2o1,0,-2,25,2,76*,.
O=[N+]([O-])c1ccc(N/N=C/c2ccc(O)c(O)c2O)c(S(=O)(=O)N2CCOCC2)c1,-1,1,117*,-16,2,i
Cc1ccc(S(=O)(=O)CC2CSc3nc4ccccc4n32)cc1 (stereo not given),18,-2,1,-20,-4,.
COC(=O)c1[nH]c2cccc(Cl)c2c1NC(=O)CN(C)C1CCCCC1,-4,4,2,-16,-11,.
CN(/N=C/c1ccncc1)C1=NS(=O)(=O)c2ccccc21,-37,0,2,1,79*,.
NC(=O)c1c(NC(=O)Cn2nc(C(=O)O)c3ccccc3c2=O)sc2c1CCC2,-17,-1,91*,-8,63,i
Cc1cc(C(=O)Nc2ccc(S(=O)(=O)N3CCCC3)cc2)no1,-2,1,15,-12,-6,.
COc1ccc2nc(C)cc(SCC(=O)Nc3c(C)cc(C)cc3C)c2c1,-10,-1,51*,-14,67,i
C=CCN(CC=C)S(=O)(=O)c1ccc(NC(=S)NC(=O)Cc2ccc(OC)cc2)cc1,10,-1,-1,-24,-1,.
CCOc1ccccc1NC(=O)c1ccc(S(=O)(=O)N2CCOCC2)cc1,4,11*,1,.,-9,.
O=C(N/N=C/c1cccs1)c1cc(-c2cccc3ccccc23)n[nH]1,-3,0,6,-6,5,.
Cc1cc(/C=C2\SC(=Nc3ccc(F)cc3)NC2=O)c(C)n1-c1ccc(S(N)(=O)=O)cc1,-17,4,65*,-14,-21,+
CCn1c(=O)c2c(nc3n2CCN3c2ccccc2)n(C)c1=O,-8,5,9,-9,0,.
CCCCCCc1cc2cc(C(=O)NC)c(=N)oc2cc1O,20,1,51*,-16,.,i
CCOC(=O)C1CCN(C(=O)c2sccc2Cl)CC1,-4,-2,0,5,-2,.
CCOC(=O)c1[nH]c(C(=O)O)c(OC(=O)CC)c1C,-8,0,1,-3,-7,.
CCCCc1cc(=O)oc2c(CN3CCCC3)c(O)ccc12,-24,4,97*,-14,.,i
SMILES,Tb hexokinase,Wee1 stabilizer,Hck-Nef inh,MDM2 E3 inh,14-3-3 Bad PPI,Hck-Nef confirm
COc1cc(C(=O)Nc2cccc(-c3nc4cc(C)ccc4o3)c2)cc(OC)c1OC,-6,-2,-2,-9,46,.
O=C(N/N=C\c1coc2ccccc2c1=O)c1ccco1,-12,-2,83*,-8,-3,+
Cc1ccc(-c2ccc(/C=N/N=C3/NC(=O)C(CC(=O)O)S3)o2)c([N+](=O)[O-])c1 (stereo not given),-54,-2,0,-36,14,.
C=C(Cl)COc1ccc2c(CC)cc(=O)oc2c1,0,-1,1,-7,-1,.
Cc1cc(=O)[nH]c(SCc2cccc3cccnc23)n1,-3,11*,13,0,-4,.
COc1ccccc1C(=O)Oc1cc(N)n(S(=O)(=O)c2ccc(C)cc2)n1,-1,2,94*,-16,51,+

# Assay outcomes deposited in PubChem by several laboratories.
